# Data published in ChEMBL document CHEMBL4808174, “Exploring Heteroaromatic Rings as a Replacement for the Labile Amide of Antiplasmodial Pantothenamides” (J Med Chem, 2021).
# Calls of active or inactive are those of the source. No cut-off for these calls is given here.
# What was measured:
# [1] = Selectivity index, ratio of IC50 for human HFF cells to IC50 for Plasmodium falciparum in presence of 1 uM pantothenate; assay type: toxicity; conditions: HFF cells versus Plasmodium falciparum, read-out: Ratio IC50
# Summary of the method: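 HFF cells grown 3-4 days in RPMI 1640 with 10% bovine calf serum and antibiotics, with compound up to 200 μM; SYBR Safe-based read-out. Selectivity index = HFF IC50 divided by P. falciparum IC50 at 1 μM pantothenate. Where HFF inhibition stayed below 50%, 200 μM (or 100 μM) was used as the HFF value to set limits.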
# [2] = Antiproliferative activity against human HFF cells assessed as cell proliferation at 200 uM incubated for 3 to 4 days in presence of 1 uM pantothenate by SYBR assay
# Plasmodium falciparum [3] = assay: Antiplasmodial activity against ring stage Plasmodium falciparum 3D7 infected in human erythrocytes assessed as inhibition of parasite growth incubated for 96 hrs in presence of 1 uM pantothenate by SYBR Green I dye based fluorescence assay; assay type: functional, organism-based; conditions: 3D7, Erythrocyte
# Summary of the method: (§1)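 P. falciparum 3D7 ring stages at 0.5% parasitemia and 1% hematocrit in Albumax II medium. Where specified, 100 μM sodium pantothenate was added. Incubation 96 h, then freeze-thaw and SYBR Safe lysis-buffer fluorescence. Chloroquine 0.25-25 μM served as zero-proliferation control. Experiments in triplicate; 100 μM pantothenate data from two experiments.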
# [4] = Antiproliferative activity against human HFF cells assessed as cell proliferation at 100 uM incubated for 3 to 4 days in presence of 1 uM pantothenate by SYBR assay
# [5] = Apparent permeability of the compound across apical to basolateral side in human Caco-2 cells at 20 uM
# Plasmodium falciparum [6] = assay: Antiplasmodial activity against ring stage Plasmodium falciparum 3D7 infected in human erythrocytes assessed as inhibition of parasite growth incubated for 96 hrs in presence of 100 uM pantothenate by SYBR Green I dye based fluorescence assay; assay type: functional, organism-based; conditions: 3D7, Erythrocyte; summary of the method: as §1
# Plasmodium falciparum [7] = assay: Antiplasmodial activity against ring stage Plasmodium falciparum NF54 infected in human erythrocytes assessed as inhibition of parasite growth incubated for 72 hrs in presence of pantothenate by SYBR Green dye based fluorescence assay; assay type: functional, organism-based; conditions: NF54, Erythrocyte
# Plasmodium falciparum [8] = assay: Antiplasmodial activity against ring stage Plasmodium falciparum 3D7 infected in human erythrocytes assessed as inhibition of parasite growth at 100 uM pretreated with compound followed by parasite infection by SYBR Green I dye based fluorescence assay; assay type: functional, organism-based; conditions: Erythrocyte
# [9] = Metabolic stability in mouse liver microsomes assessed as half life at 1 uM in presence or absence of NADPH regenerating system by LC-MS analysis; assay type: ADME, Microsome
# Summary of the method: (§2)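 Stability in mouse or human liver microsomes was measured with and without an NADPH-regenerating system, giving in vitro t1/2 and intrinsic clearance in μL/min/mg protein.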
# Plasmodium falciparum [10] = assay: Antiplasmodial activity against ring stage Plasmodium falciparum 3D7 infected in human erythrocytes assessed as inhibition of parasite growth incubated for 24 hrs by SYBR Green I dye based fluorescence assay; assay type: functional, organism-based; conditions: Erythrocyte
# Summary of the method: (§3)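 Triple-sorbitol-synchronized 3D7 ring-stage cultures at 0.5% parasitemia and 1% hematocrit were exposed to compound at ten concentrations at 37 °C in 96% N₂, 3% CO₂, 1% O₂. After 5, 10, 24 or 48 h, cells were washed three times and resuspended without compound. Total culture time 96 h, then SYBR Safe fluorescence. Three experiments in triplicate.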
# [11] = Metabolic stability in mouse liver microsomes assessed as intrinsic clearance at 1 uM in presence or absence of NADPH regenerating system measured per mg protein by LC-MS analysis; assay type: ADME, Microsome; conditions: read-out: CLH; summary of the method: as §2
# [12] = Drug degradation in mouse liver microsomes after 60 mins; assay type: ADME, Microsome; conditions: read-out: Drug degradation
# Summary of the method: (§4)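 Degradation in mouse or human liver microsomes was followed over 60 min, with and without an NADPH-regenerating system.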
# [13] = Metabolic stability in human liver microsomes assessed as intrinsic clearance at 1 uM in presence of absence of NADPH regenerating system measured per mg protein by LC-MS analysis; assay type: ADME, Microsome; conditions: read-out: CLH; summary of the method: as §2
# Plasmodium berghei = assay: Antiplasmodial activity against Plasmodium berghei ANKA infected in BALB/c mouse model of malaria assessed as reduction in parasitemia at 100 mg/kg/day, ip for 2 days by Giemsa staining based flow cytometry analysis; assay type: functional, organism-based; conditions: time 2.0 day
# Summary of the method: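 Female BALB/c mice, 8-12 weeks, infected ip with 1 × 10⁵ P. berghei ANKA-infected erythrocytes. Once parasitemia reached 0.4-1.5% (5 mice per group), 100 mg/kg was given ip in 150 mM NaCl containing 20.9% v/v DMSO; second dose at 24 h. Daily tail-bleed parasitemia was read by Giemsa-stained thin smear or by flow cytometry (JC-1, Hoechst 33342, anti-CD45/CD71/TER119).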
# [14] = Metabolic stability in human liver microsomes assessed as half life at 1 uM in presence or absence of NADPH regenerating system by LC-MS analysis; assay type: ADME, Microsome; summary of the method: as §2
# [15] = Drug concentration in BALB/c mouse plasma at 100 mg/kg/day, ip measured after 3 hrs; assay type: ADME, organism-based; conditions: whole blood, in the assay text read “whole blood” for “plasma”
# Summary of the method: (§5)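 Dosing was 100 mg/kg ip in P. berghei-infected female BALB/c mice, repeated at 24 h. 10 μL tail whole blood was sampled by microsampling device at 3 h, at ~24 h (before the second dose) and at 48 h. Samples were extracted with 80% acetonitrile using diazepam as internal standard and quantified by LC-MS MRM against a spiked-blood standard curve of 5 ng/mL-20 μg/mL. LLQ was 16 or 17 nM. Mean of five mice.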
# [16] = Drug concentration in BALB/c mouse plasma at 100 mg/kg/day, ip measured after 1 day; assay type: ADME, organism-based; conditions: whole blood, in the assay text read “whole blood” for “plasma”; summary of the method: as §5
# Plasmodium falciparum [17] = assay: Antiplasmodial activity against ring stage Plasmodium falciparum 3D7 infected in human erythrocytes assessed as inhibition of parasite growth incubated for 10 hrs by SYBR Green I dye based fluorescence assay; assay type: functional, organism-based; conditions: Erythrocyte; summary of the method: as §3
# [18] = Drug concentration in BALB/c mouse plasma at 100 mg/kg/day, ip measured after 2 days; assay type: ADME, organism-based; conditions: whole blood, in the assay text read “whole blood” for “plasma”; summary of the method: as §5
# Plasmodium knowlesi = assay: Antiplasmodial activity against Plasmodium knowlesi infected in human erythrocytes assessed as inhibition of parasite growth incubated for 72 hrs in presence of 1 uM pantothenate by SYBR Green I dye based fluorescence assay; assay type: functional, organism-based; conditions: Erythrocyte
# [19] = Drug degradation in human liver microsomes after 60 mins; assay type: ADME, Microsome; conditions: read-out: Drug degradation; summary of the method: as §4
# Plasmodium falciparum [20] = assay: Antiplasmodial activity against ring stage Plasmodium falciparum 3D7 infected in human erythrocytes assessed as inhibition of parasite growth incubated for 48 hrs by SYBR Green I dye based fluorescence assay; assay type: functional, organism-based; conditions: Erythrocyte; summary of the method: as §3
# [21] = Drug degradation in mouse liver microsomes in presence of NADPH after 60 mins; assay type: ADME, Microsome; conditions: 1 h; summary of the method: as §4
# [22] = Drug degradation in mouse liver microsomes in absence of NADPH after 60 mins; assay type: ADME, Microsome; conditions: read-out: Drug degradation; summary of the method: as §4
SMILES,selectivity ratio at 1 µM [1],proliferation at 200 µM [2] [%],IC50 (Plasmodium falciparum [3]) [nM],proliferation at 100 µM [4] [%],further results
CCCCCc1ccc(CNC(=O)[C@H](O)C(C)(C)CO)s1,35,16,2800,58,–
CCCCCn1ncc(CNC(=O)[C@H](O)C(C)(C)CO)n1,> 7.1,103,28000,97,–
CCCCc1cc(CNC(=O)[C@H](O)C(C)(C)CO)on1,> 1000,101,190,97,–
CC(C)NCC(O)COc1cccc2ccccc12 (stereo not drawn) [PROPRANOLOL],–,–,–,–,Papp A→B at 20 µM [5]: 49 ×10⁻⁶ cm/s
CCCCCn1cnc(CNC(=O)[C@H](O)C(C)(C)CO)c1,> 14,103,14000,91,–
CCCCCc1noc(CNC(=O)[C@H](O)C(C)(C)CO)n1,> 37,90,5300,91,–
CCCCCc1cc(CNC(=O)[C@H](O)C(C)(C)CO)on1,> 310,88,630,100,IC50 (Plasmodium falciparum [6]): > 12000 nM
CCCCCn1cc(CNC(=O)[C@H](O)C(C)(C)CO)cn1,> 5,85,34000,102,–
CCCCCc1cc(CNC(=O)[C@H](O)C(C)(C)CO)n[nH]1,> 27,89,7400,88,–
NNC(=O)N1C(=O)c2cc(S(=O)(=O)[O-])cc3c(N)c(S(=O)(=O)[O-])cc(c23)C1=O.[Li+].[Li+] [LUCIFER YELLOW],–,–,–,–,Papp A→B at 20 µM [5]: < 1 ×10⁻⁶ cm/s
CCCCCC(=O)NCCNC(=O)[C@H](O)C(C)(C)CO,–,–,–,–,IC50 (Plasmodium falciparum [7]): 630 nM
CCCCCn1cnc(CNC(=O)[C@H](O)C(C)(C)CO)n1,–,106,> 100000,101,–
CCCCCCc1cc(CNC(=O)[C@H](O)C(C)(C)CO)no1,> 830,60,240,78,–
CC(C)(CO)[C@@H](O)C(=O)NCc1cc(CCc2ccccc2)on1,> 33,95,5900,94,–
CCCCc1cc(CNC(=O)[C@H](O)C(C)(C)CO)no1,> 2700,74,72,95,–
CCN(CC)CCCC(C)Nc1ccnc2cc(Cl)ccc12 (stereo not drawn),–,–,–,–,Activity (Plasmodium falciparum [8]): inactive
CCCCCc1nnc(CNC(=O)[C@H](O)C(C)(C)CO)[nH]1,> 5,71,40000,84,–
CCCCCCn1cc(CNC(=O)[C@H](O)C(C)(C)CO)nn1,–,–,55,–,–
CCCCCc1cc(CCNC(=O)[C@H](O)C(C)(C)CO)on1,> 41,95,4800,97,–
CCCCCCc1cc(CNC(=O)[C@H](O)C(C)(C)CO)on1,> 90,87,2200,97,–
CCCCCc1nnc(CNC(=O)[C@H](O)C(C)(C)CO)o1,> 2.8,91,71000,108,–
CC(C)(CO)[C@@H](O)C(=O)NCc1cc(CCc2ccccc2)no1,> 18,113,11000,102,–
CCCCCn1cc(CNC(=O)[C@H](O)C(C)(C)CO)nn1,> 3500,77,56,88,half-life at 1 µM [9]: > 4.25 h; IC50 (Plasmodium falciparum [6]): > 250 nM; Activity (Plasmodium falciparum [10]): Active; Activity (Plasmodium falciparum [8]): inactive; microsomal CLint at 1 µM [11]: < 7 µL/min/mg; metabolised at 1 h [12]: < 15%; microsomal CLint at 1 µM [13]: < 7 µL/min/mg; Activity (Plasmodium berghei): inactive; half-life at 1 µM [14]: > 4.25 h; concentration at 3 h [15]: 1100 nM; concentration at 24 h [16]: < 16 nM; Activity (Plasmodium falciparum [17]): inactive; concentration at 48 h [18]: < 16 nM; IC50 (Plasmodium knowlesi): 28 nM; metabolised at 1 h [19]: < 15%; Activity (Plasmodium falciparum [20]): Active; Papp A→B at 20 µM [5]: 13 ×10⁻⁶ cm/s
CCCCCc1ncc(CNC(=O)[C@H](O)C(C)(C)CO)o1,1.2,35,80000,87,–
CCCCCc1nnc(CNC(=O)[C@H](O)C(C)(C)CO)s1,> 200,88,960,90,IC50 (Plasmodium falciparum [6]): 26000 nM
CCCCCc1nc(CNC(=O)[C@H](O)C(C)(C)CO)no1,> 110,100,1800,111,IC50 (Plasmodium falciparum [6]): > 12000 nM
CCCCCc1cnc(CNC(=O)[C@H](O)C(C)(C)CO)o1,> 8.6,82,23000,98,–
CCCCCc1cc(CNC(=O)[C@H](O)C(C)(C)CO)no1,> 1200,71,160,104,half-life at 1 µM [9]: 0.55 h; IC50 (Plasmodium falciparum [6]): > 1000 nM; Activity (Plasmodium falciparum [10]): Active; Activity (Plasmodium falciparum [8]): inactive; microsomal CLint at 1 µM [11]: 53 µL/min/mg; Stabilty [21]: Unstable; microsomal CLint at 1 µM [13]: 11 µL/min/mg; Activity (Plasmodium berghei): inactive; metabolised at 1 h [22]: 20%; half-life at 1 µM [14]: 2.53 h; concentration at 3 h [15]: 72 nM; concentration at 24 h [16]: < 17 nM; Activity (Plasmodium falciparum [17]): inactive; concentration at 48 h [18]: < 17 nM; IC50 (Plasmodium knowlesi): 6.1 nM; Activity (Plasmodium falciparum [20]): Active; Papp A→B at 20 µM [5]: 55 ×10⁻⁶ cm/s
